# Active and inactive are the calls of the source. The rule behind the calls is not given here.
# What was measured:
# [1] = Toxicity against CEM cells; type: cell-based; conditions: human, CEM (CCRF-CEM) cells; read-out: TC50 (the source's name)
# [2] = test system: Human immunodeficiency virus 1; experiment: Antiviral activity against HIV1 infected CEM cells; type: functional, organism-based; conditions: for EC50: Human immunodeficiency virus 1, CCRF-CEM; for Activity: CCRF-CEM
# How it was run: (§1)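 Cell-based assay in HIV-1-infected CEM cells, read out as protection from virus-induced cell killing.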
# [3] = test system: Human immunodeficiency virus 1; experiment: Antiviral activity against wild type HIV1 NL4-3 by cytopathic cell killing assay; type: functional, organism-based; conditions: Human immunodeficiency virus 1, NL4-3; how it was run: as §1
# [4] = test system: Human immunodeficiency virus 1; experiment: Antiviral activity against HIV1 with RT K101E mutation by cytopathic cell killing assay; type: functional, organism-based
# [5] = test system: Human immunodeficiency virus 1; experiment: Antiviral activity against HIV1 with RT K103N mutation by cytopathic cell killing assay; type: functional, organism-based
# [6] = test system: Human immunodeficiency virus 1; experiment: Antiviral activity against HIV1 with RT V108I mutation by cytopathic cell killing assay; type: functional, organism-based
# [7] = test system: Human immunodeficiency virus 1; experiment: Antiviral activity against HIV1 with RT Y181C mutation by cytopathic cell killing assay; type: functional, organism-based
# [8] = test system: Human immunodeficiency virus 1; experiment: Antiviral activity against HIV1 with RT Y188C mutation by cytopathic cell killing assay; type: functional, organism-based
# [9] = test system: Human immunodeficiency virus 1; experiment: Antiviral activity against HIV1 with RT V106A mutation by cytopathic cell killing assay; type: functional, organism-based
# [10] = target: Human immunodeficiency virus type 1 reverse transcriptase (Human immunodeficiency virus 1, UniProt Q72547); experiment: Inhibition of HIV1 NL4-3 reverse transcriptase
# [11] = test system: Human immunodeficiency virus 1; experiment: Antiviral activity against HIV1 with RT L100I mutation by cytopathic cell killing assay; type: functional, organism-based
# [12] = target: Human immunodeficiency virus type 1 reverse transcriptase (Human immunodeficiency virus 1) (UniProt Q72547); experiment: Inhibition of HIV1 reverse transcriptase at 1 uM
# How it was run: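 Wild-type HIV-1 RT enzyme screen with rC-dG template-primer. Percent inhibition is the mean of two experiments, each run in triplicate.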
inhibition [12],SMILES,CC50 [1],EC50 [2],EC50 [3],EC50 [4],EC50 [5],EC50 [6],EC50 [7],EC50 [8],EC50 [9],IC50 [10],EC50 [11],Activity [2]
,NCc1cccc2c1nc(-c1c(F)cccc1F)n2Cc1c(F)cccc1F,49.3 µM,0.037 µM,1.36 µM,1.49 µM,> 50 µM,2.51 µM,12.8 µM,11.6 µM,9.23 µM,,,
,CN(C)c1cccc2c1nc(-c1c(F)cccc1F)n2Cc1c(F)cccc1F,> 100 µM,2.37 µM,,,,,,,,40 µM,,
,CC(=O)OCc1cccc2c1nc(-c1c(F)cccc1F)n2Cc1c(F)cccc1F,55.8 µM,0.059 µM,0.062 µM,0.025 µM,0.027 µM,0.013 µM,2.32 µM,0.033 µM,4.5 µM,,0.068 µM,
,CC(=O)Nc1cccc2c1nc(-c1c(F)cccc1F)n2Cc1c(F)cccc1F,39.3 µM,1.48 µM,1.97 µM,,> 100 µM,,> 100 µM,,,54.7 µM,3.25 µM,
,Fc1cccc(F)c1Cn1c(-c2c(F)cccc2F)nc2c(CCl)cccc21,13.4 µM,0.18 µM,0.16 µM,0.46 µM,3.34 µM,0.21 µM,2.38 µM,0.57 µM,4.7 µM,,0.08 µM,
,Nc1cccc2c1nc(-c1c(F)cccc1F)n2Cc1c(F)cccc1F,26.3 µM,0.46 µM,0.4 µM,> 20 µM,3.1 µM,3.3 µM,9.2 µM,2 µM,,0.28 µM,1.2 µM,
,[N-]=[N+]=NCc1cccc2c1nc(-c1c(F)cccc1F)n2Cc1c(F)cccc1F,> 100 µM,0.045 µM,0.045 µM,0.6 µM,1.48 µM,0.026 µM,0.28 µM,0.22 µM,0.61 µM,,0.08 µM,
,CC(=O)N(C)c1cccc2c1nc(-c1c(F)cccc1F)n2Cc1c(F)cccc1F,> 100 µM,0.02 µM,0.04 µM,0.64 µM,> 10 µM,> 10 µM,0.4 µM,0.54 µM,0.05 µM,0.32 µM,1.66 µM,
22%,Cc1ccc2c(c1)nc(-c1c(F)cccc1F)n2Cc1c(F)cccc1F,,,,,,,,,,,,
48%,Fc1cccc(F)c1Cn1c(-c2c(F)cccc2F)nc2cc(Cl)ccc21,,,,,,,,,,,,
,CC(=O)NCc1cccc2c1nc(-c1c(F)cccc1F)n2Cc1c(F)cccc1F,20.8 µM,,,,,,,,,,,inactive
,N=C(NO)c1cccc2c1nc(-c1c(F)cccc1F)n2Cc1c(F)cccc1F,23.1 µM,0.19 µM,,,,,,,,,,
,CC(=O)N(C)Cc1cccc2c1nc(-c1c(F)cccc1F)n2Cc1c(F)cccc1F,20.6 µM,0.58 µM,,,,,,,,,,
,COC(=O)c1cccc2c1nc(-c1c(F)cccc1F)n2Cc1c(F)cccc1F,57.7 µM,,,,,,,,,158 µM,,inactive
69%,Fc1cccc(F)c1Cn1c(-c2c(F)cccc2F)nc2ccc(Cl)cc21,,,,,,,,,,,,
,N#Cc1cccc2c1nc(-c1c(F)cccc1F)n2Cc1c(F)cccc1F,26.7 µM,0.43 µM,,,,,,,,,,
42%,Cc1ccc2nc(-c3c(F)cccc3F)n(Cc3c(F)cccc3F)c2c1,,,,,,,,,,,,
,O=C(O)c1cccc2c1nc(-c1c(F)cccc1F)n2Cc1c(F)cccc1F,23.5 µM,,,,,,,,,,,inactive

inhibition [12],SMILES,CC50 [1],EC50 [2],EC50 [3],EC50 [4],EC50 [5],EC50 [6],EC50 [7],EC50 [8],EC50 [9],IC50 [10],EC50 [11],Activity [2]
,CC(C)c1cccc2c1nc(-c1c(F)cccc1F)n2Cc1c(F)cccc1F,27 µM,6.34 µM,,,,,,,,,,
,N#CCc1cccc2c1nc(-c1c(F)cccc1F)n2Cc1c(F)cccc1F,,0.06 µM,0.06 µM,,4.2 µM,,2.2 µM,,,,,
26%,Cc1ccc2c(nc(-c3c(F)cccc3F)n2Cc2c(F)cccc2F)c1C,,,,,,,,,,,,
,O=Cc1cccc2c1nc(-c1c(F)cccc1F)n2Cc1c(F)cccc1F,0.82 µM,0.12 µM,,,,,,,,,,
,CN(C)C(=O)c1cccc2c1nc(-c1c(F)cccc1F)n2Cc1c(F)cccc1F,80.1 µM,,,,,,,,,,,inactive
37%,Cc1cc(C)c2nc(-c3c(F)cccc3F)n(Cc3c(F)cccc3F)c2c1,,,,,,,,,,,,
,NC(=O)c1cccc2c1nc(-c1c(F)cccc1F)n2Cc1c(F)cccc1F,> 100 µM,4.9 µM,,,,,,,,,,
43%,Fc1cccc(F)c1Cn1c(-c2c(F)cccc2F)nc2cc(Br)ccc21,,,,,,,,,,,,
,CCc1cccc2c1nc(-c1c(F)cccc1F)n2Cc1c(F)cccc1F,26.1 µM,0.82 µM,0.9 µM,> 50 µM,> 50 µM,> 50 µM,7.18 µM,,,17.5 µM,2.48 µM,
,O=[N+]([O-])c1cccc2c1nc(-c1c(F)cccc1F)n2Cc1c(F)cccc1F,30.1 µM,2.4 µM,,,,,,,,1.88 µM,,
1%,Cc1cccc2nc(-c3c(F)cccc3F)n(Cc3c(F)cccc3F)c12,,,,,,,,,,,,
,CNc1cccc2c1nc(-c1c(F)cccc1F)n2Cc1c(F)cccc1F,27.2 µM,1.7 µM,,,,,,,,4.94 µM,,
,Oc1cccc2c1nc(-c1c(F)cccc1F)n2Cc1c(F)cccc1F,> 100 µM,0.65 µM,,,,,,,,,,
,Cc1ccnc2c1NC(=O)c1cccnc1N2C1CC1 [NEVIRAPINE],,0.035 µM,0.1 µM,1.1 µM,1.09 µM,0.2 µM,4.9 µM,0.1 µM,2.36 µM,,0.72 µM,
,COc1cccc2c1nc(-c1c(F)cccc1F)n2Cc1c(F)cccc1F,44.3 µM,0.06 µM,0.06 µM,2.82 µM,> 50 µM,2.82 µM,0.26 µM,,,0.0073 µM,0.16 µM,
,COCc1cccc2c1nc(-c1c(F)cccc1F)n2Cc1c(F)cccc1F,,0.06 µM,,,,,,,,,,
,OCc1cccc2c1nc(-c1c(F)cccc1F)n2Cc1c(F)cccc1F,58.1 µM,0.023 µM,0.048 µM,5 µM,13.6 µM,0.023 µM,0.72 µM,0.17 µM,5.9 µM,,0.02 µM,
30%,O=[N+]([O-])c1ccc2c(c1)nc(-c1c(F)cccc1F)n2Cc1c(F)cccc1F,,,,,,,,,,,,

SMILES,inhibition [12],CC50 [1],EC50 [2],EC50 [3],EC50 [4],EC50 [5],EC50 [6],EC50 [7],EC50 [8],EC50 [9],IC50 [10],EC50 [11],Activity [2]
Fc1cccc(F)c1Cn1c(-c2c(F)cccc2F)nc2c(Br)cccc21,78%,24.5 µM,0.37 µM,0.5 µM,> 20 µM,> 20 µM,4.2 µM,10.7 µM,3.7 µM,,1.61 µM,0.5 µM,
Fc1cccc(F)c1Cn1c(-c2c(F)cccc2F)nc2ccccc21,50%,18.8 µM,1.7 µM,,,,,,,,0.11 µM,,
Fc1cccc(F)c1Cn1c(-c2c(F)cccc2F)nc2c(Cl)cccc21,75%,30.4 µM,0.44 µM,0.5 µM,> 20 µM,10.2 µM,3.2 µM,8.4 µM,3.4 µM,,2.63 µM,0.3 µM,
Cc1cccc2c1nc(-c1c(F)cccc1F)n2Cc1c(F)cccc1F,71%,> 100 µM,0.44 µM,0.5 µM,16.7 µM,8.1 µM,2.8 µM,6 µM,2.3 µM,,0.2 µM,0.3 µM,

# From ChEMBL document CHEMBL1148728, “Synthesis, biological activity, and crystal structure of potent nonnucleoside inhibitors of HIV-1 reverse transcriptase that retain activity against mutant forms of the enzyme” (J Med Chem, 2007)
